Blank lines part the entries; values can stand above or below the compound they belong to. Active and inactive are the calls of the source. The calls are words filed in the database; no cut-off is given here.
Key:
[1] = test system: MOLT-4; assay: Cytostatic activity against human Molt4/C8 cells after 3 days by coulter counter assay; type: functional, cell-based; details: MOLT-4, 72 h
In short: (§1)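 Tumor cells seeded in 96-well plates and exposed to a range of compound concentrations. Exposure was 2 days for L1210 and 3 days for Molt4/C8 and CEM. Cell number was counted on a Coulter particle counter. IC50 is the concentration inhibiting proliferation by 50%. Run in triplicate.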

[2] = test system: L1210; assay: Cytostatic activity against mouse L1210 cells after 2 days by coulter counter assay; type: functional, cell-based; details: L1210, 48 h; in short: as §1
[3] = test system: CCRF-CEM; assay: Cytostatic activity against human CEM cells after 3 days by coulter counter assay; type: functional, cell-based; details: 72 h; in short: as §1
[4] = test system: MCF7; assay: Cytotoxicity activity against human MCF7 cells by MTS assay; type: functional, cell-based
In short: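 MCF-7 cells in DMEM with 10% heat-inactivated FBS, seeded at 30,000 cells/well in 24-well plates. After compound treatment, viability was read by MTS assay (CellTiter 96 AQueous). Run in triplicate.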

[5] = biological target: T1, Estrogen receptor (Homo sapiens) (UniProt P03372); assay: Binding affinity to estrogen receptor alpha in human MCF7 cells assessed as NR peptide-ERalpha complex formation at 25 uM by colorimetric ELISA; type: cell-based
T1 sequence (whole entry): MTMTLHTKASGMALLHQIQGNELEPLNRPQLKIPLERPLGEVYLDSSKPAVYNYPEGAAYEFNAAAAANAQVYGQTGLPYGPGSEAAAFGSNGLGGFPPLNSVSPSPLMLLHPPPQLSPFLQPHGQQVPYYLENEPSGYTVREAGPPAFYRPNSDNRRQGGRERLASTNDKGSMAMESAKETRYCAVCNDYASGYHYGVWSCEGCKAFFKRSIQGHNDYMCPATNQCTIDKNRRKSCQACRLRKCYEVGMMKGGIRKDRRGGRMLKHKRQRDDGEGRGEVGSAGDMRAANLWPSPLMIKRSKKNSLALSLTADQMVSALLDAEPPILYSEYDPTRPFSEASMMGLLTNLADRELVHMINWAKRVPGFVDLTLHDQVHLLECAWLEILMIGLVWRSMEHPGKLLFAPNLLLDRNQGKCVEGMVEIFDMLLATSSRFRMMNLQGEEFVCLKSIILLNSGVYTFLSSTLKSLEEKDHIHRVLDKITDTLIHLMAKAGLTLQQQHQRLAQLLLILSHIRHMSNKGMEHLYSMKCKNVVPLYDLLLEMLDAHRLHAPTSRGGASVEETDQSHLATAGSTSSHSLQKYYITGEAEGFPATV

[6] = biological target: T1, Estrogen receptor (Homo sapiens); assay: Binding affinity to estrogen receptor alpha in human MCF7 cells assessed as NR peptide-ERalpha complex formation at 2.5 uM by colorimetric ELISA; type: cell-based

SMILES: Oc1ccc2ccccc2c1C(c1ccc2c(c1)OCO2)N1CCC(O)CC1 (single isomer, unassigned; (-))
IC50 [1]: 44 µM | IC50 [2]: 45 µM | IC50 [3]: 37 µM

SMILES: CC(=O)OC1CCN(C(c2ccc(C)cc2)c2c(O)ccc3ccccc23)CC1 (single isomer, unassigned; (+))
IC50 [1]: 47 µM | IC50 [2]: 45 µM | IC50 [3]: 35 µM

SMILES: COc1ccc(C(c2c(O)ccc3ccccc23)N2CCC(OC(C)=O)CC2)cc1OC (single isomer, unassigned; (+))
IC50 [1]: 12 µM | IC50 [2]: 48 µM | IC50 [3]: 24 µM

SMILES: CC/C(=C(\c1ccccc1)c1ccc(OCCN(C)C)cc1)c1ccccc1 [TAMOXIFEN]
IC50 [4]: 31 µM

SMILES: CN(C)CCOc1ccc(C(c2c(O)ccc3ccccc23)N2CCC(O)CC2)cc1 (racemic)
IC50 [4]: 22.6 µM

SMILES: Oc1ccc2ccccc2c1Cc1ccc(OCCN2CCCC2)cc1
IC50 [4]: 6.71 µM

SMILES: Oc1ccc2ccccc2c1C(c1ccccc1)N1CCC(O)CC1 (configuration not stated)
IC50 [1]: 43 µM | IC50 [2]: 50 µM | IC50 [3]: 36 µM

SMILES: Oc1ccc2ccccc2c1C(c1ccc(OCCN2CCOCC2)cc1)N1CCC(O)CC1 (racemic)
IC50 [4]: 424 µM

SMILES: CC(=O)OC1CCN(C(c2ccccn2)c2c(O)ccc3ccccc23)CC1 (configuration not stated)
IC50 [1]: 49 µM | IC50 [2]: 92 µM | IC50 [3]: 55 µM

SMILES: Cc1ccc(C(c2c(O)ccc3ccccc23)N2CCC(O)CC2)cc1 (single isomer, unassigned; (-))
IC50 [1]: 39 µM | IC50 [2]: 44 µM | IC50 [3]: 29 µM

SMILES: CN(C)CCOc1ccc(Cc2c(O)ccc3ccccc23)cc1
IC50 [4]: 10.2 µM

SMILES: Oc1ccc2ccccc2c1C(c1ccccn1)N1CCC(O)CC1 (single isomer, unassigned; (+))
IC50 [1]: 52 µM | IC50 [2]: 118 µM | IC50 [3]: 54 µM

SMILES: CCN(CC)CCOc1ccc(Cc2c(O)ccc3ccccc23)cc1
IC50 [4]: 6.2 µM

SMILES: Oc1ccc2ccccc2c1Cc1ccc(OCCN2CCCCC2)cc1
IC50 [4]: 6.82 µM

Activity [5]: Active | Activity [6]: Active
SMILES: CC1CCN(CCOc2ccc(Cc3c(O)ccc4ccccc34)cc2)CC1
IC50 [4]: 4.38 µM

SMILES: Oc1ccc2ccccc2c1Cc1ccc(OCCN2CCCCCC2)cc1
IC50 [4]: 6.21 µM

SMILES: CC(C)N(CCOc1ccc(C(c2c(O)ccc3ccccc23)N2CCC(O)CC2)cc1)C(C)C (racemic)
IC50 [4]: 52.3 µM

SMILES: CC(C)N(CCOc1ccc(Cc2c(O)ccc3ccccc23)cc1)C(C)C
IC50 [4]: 7.54 µM

SMILES: Oc1ccc2ccccc2c1C(c1ccc(F)cc1)N1CCC(O)CC1 (single isomer, unassigned; (-))
IC50 [1]: 41 µM | IC50 [2]: 44 µM | IC50 [3]: 24 µM

SMILES: COc1ccc(C(c2c(O)ccc3ccccc23)N2CCC(OC(C)=O)CC2)cc1 (single isomer, unassigned; (+))
IC50 [1]: 42 µM | IC50 [2]: 43 µM | IC50 [3]: 22 µM

SMILES: Oc1ccc2ccccc2c1C(c1ccc(OCCN2CCCC2)cc1)N1CCC(O)CC1 (racemic)
IC50 [4]: 37.5 µM

SMILES: Oc1ccc2ccccc2c1C(c1ccc(Cl)cc1)N1CCC(O)CC1 (single isomer, unassigned; (-))
IC50 [1]: 33 µM | IC50 [2]: 46 µM | IC50 [3]: 19 µM

SMILES: CC(=O)OC1CCN(C(c2ccc3c(c2)OCO3)c2c(O)ccc3ccccc23)CC1 (configuration not stated)
IC50 [1]: 69 µM | IC50 [2]: 48 µM | IC50 [3]: 51 µM

SMILES: CC(=O)OC1CCN(C(c2ccccc2)c2c(O)ccc3ccccc23)CC1 (single isomer, unassigned; (+))
IC50 [1]: 38 µM | IC50 [2]: 58 µM | IC50 [3]: 31 µM

SMILES: Oc1ccc2ccccc2c1Cc1ccc(OCCN2CCOCC2)cc1
IC50 [4]: > 25 µM

SMILES: CC(=O)OC1CCN(C(c2ccc(F)cc2)c2c(O)ccc3ccccc23)CC1 (single isomer, unassigned; (+))
IC50 [1]: 40 µM | IC50 [2]: 45 µM | IC50 [3]: 27 µM

SMILES: Oc1ccc2ccccc2c1C(c1ccc(OCCN2CCCCC2)cc1)N1CCC(O)CC1 (racemic)
IC50 [4]: 36.4 µM

SMILES: Oc1ccc2ccccc2c1C(c1ccc(Cl)c(Cl)c1)N1CCC(O)CC1 (configuration not stated)
IC50 [1]: 36 µM | IC50 [2]: 43 µM | IC50 [3]: 17 µM

SMILES: COc1ccc(C(c2c(O)ccc3ccccc23)N2CCC(O)CC2)cc1 (configuration not stated)
IC50 [1]: 35 µM | IC50 [2]: 42 µM | IC50 [3]: 14 µM

SMILES: CCN(CC)CCOc1ccc(C(c2c(O)ccc3ccccc23)N2CCC(O)CC2)cc1 (racemic)
IC50 [4]: 19 µM

SMILES: CC(=O)OC1CCN(C(c2ccncc2)c2c(O)ccc3ccccc23)CC1 (single isomer, unassigned; (-))
IC50 [1]: 59 µM | IC50 [2]: 80 µM | IC50 [3]: 79 µM

SMILES: Oc1ccc2ccccc2c1C(c1ccncc1)N1CCC(O)CC1 (single isomer, unassigned; (+))
IC50 [1]: 107 µM | IC50 [2]: 154 µM | IC50 [3]: 133 µM

SMILES: CC(=O)OC1CCN(C(c2ccc(Cl)c(Cl)c2)c2c(O)ccc3ccccc23)CC1 (single isomer, unassigned; (+))
IC50 [1]: 34 µM | IC50 [2]: 31 µM | IC50 [3]: 15 µM

SMILES: CC(=O)OC1CCN(C(c2ccc(Cl)cc2)c2c(O)ccc3ccccc23)CC1 (single isomer, unassigned; (+))
IC50 [1]: 35 µM | IC50 [2]: 41 µM | IC50 [3]: 28 µM

SMILES: COc1ccc(C(c2c(O)ccc3ccccc23)N2CCC(O)CC2)cc1OC (single isomer, unassigned; (-))
IC50 [1]: 18 µM | IC50 [2]: 50 µM | IC50 [3]: 25 µM
